Measurements published in ChEMBL document CHEMBL4229323, “Merocyclophanes C and D from the Cultured Freshwater Cyanobacterium Nostoc sp. (UIC 10110)” (J Nat Prod, 2017).

Key:
Assay type in all cases: functional, cell-based
OVCAR-3 = assay: Cytotoxicity in human OVCAR3 cells assessed as reduction in cell viability incubated for 72 hrs by cell-titer-96 aqueous one solution cell proliferation assay; conditions: OVCAR-3, 72 h
Procedure, shortened: (§1)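 Cells were seeded and cultured overnight at 37 °C in 5% CO2, then exposed to sample, paclitaxel (positive control) or DMSO vehicle for 72 h. Viability was read by CellTiter 96 AQueous One Solution (MTS) assay, and IC50 was calculated relative to the vehicle control.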

MDA-MB-435 = assay: Cytotoxicity in human MDA-MB-435 cells assessed as reduction in cell viability incubated for 72 hrs by cell-titer-96 aqueous one solution cell proliferation assay; conditions: MDA-MB-435, 72 h; procedure, shortened: as §1
MDA-MB-231 = assay: Cytotoxicity in human MDA-MB-231 cells assessed as reduction in cell viability incubated for 72 hrs by cell-titer-96 aqueous one solution cell proliferation assay; conditions: MDA-MB-231, 72 h; procedure, shortened: as §1

| Structure (SMILES) | IC50 (OVCAR-3) [nM] | IC50 (MDA-MB-435) [nM] | IC50 (MDA-MB-231) [nM] |
| --- | --- | --- | --- |
| CCCC[C@H]1CCCC[C@H](C)[C@@H](OC(C)=O)c2cc(O)c(c(O)c2)[C@@H](CCCC)CCCC[C@H](C)[C@@H](OC(C)=O)c2cc(O)c1c(O)c2 | 10000 | 12000 | 13000 |
| C[C@H]1CCCC[C@H](CCCC(Cl)Cl)c2c(O)cc(cc2O)[C@H](OC(N)=O)[C@@H](C)CCCC[C@H](CCCC(Cl)Cl)c2c(O)cc(cc2O)[C@@H]1OC(N)=O | 4300 | 2400 | 1000 |
| C[C@@H]1CCCCC[C@H](CCCCO)c2c(O)cc(cc2O)[C@H](C)CCCCC[C@H](CCCCO)c2c(O)cc1cc2O | 2000 | 900 | 1000 |
| C[C@H]1CCCC[C@H](CCCC(Cl)Cl)c2c(O)cc(cc2O)[C@H](OC(N)=O)[C@@H](C)CCCC[C@H](CCCC(Cl)Cl)c2c(O)cc(cc2O)[C@@H]1O | 4200 | 3200 | 1200 |
| CCCC[C@H]1CCCCC[C@@H](C)c2cc(O)c(c(O)c2)[C@@H](CCCCO)CCCCC[C@@H](C)c2cc(O)c1c(O)c2 | 1400 | 1600 | 1400 |
| CCCC[C@H]1CCCCC[C@@H](C)c2cc(O)c(c(O)c2)[C@@H](CCCC)CCCCC[C@@H](C)c2cc(O)c1c(O)c2 | 5100 | 9800 | 6200 |
